Activity calls are given as the source filed them. No cut-off for these calls is given here.
Key:
BXPC-3 = assay: Cytotoxicity against human BxPC3 cells after 72 hrs; format: functional, cell-based; details: BXPC-3, 72 h
Summary of the method: (§1)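 Cells (ATCC) were exposed in log-phase growth for 72 h to compound across 10 µM to 10 nM in RPMI with 10% FCS, 4 mM glutamine, penicillin/streptomycin and fungizone, at 37 °C under 5% CO2. Viability was read as ATP from viable cells by luminescence kit. IC50 is the dose cutting ATP release by 50%.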

V79 = assay: Effect on DNA damage in Chinese hamster V79 cells at 10 uM after 1 hr by comet assay relative to control; format: functional, cell-based; details: Cricetulus griseus
Summary of the method: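 Cells were treated for 1 h at 10 µM. Controls carried 1% DMSO, matching the drug samples. Strand breaks were scored by comet assay, with representative photomicrographs (10×) of each full slide.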

DNA topoisomerase 1 = target: T1, DNA topoisomerase 1 (Homo sapiens, UniProt P11387); assay: Inhibition of topoisomerase 1-mediated DNA relaxation
T1 sequence (P11387 whole entry): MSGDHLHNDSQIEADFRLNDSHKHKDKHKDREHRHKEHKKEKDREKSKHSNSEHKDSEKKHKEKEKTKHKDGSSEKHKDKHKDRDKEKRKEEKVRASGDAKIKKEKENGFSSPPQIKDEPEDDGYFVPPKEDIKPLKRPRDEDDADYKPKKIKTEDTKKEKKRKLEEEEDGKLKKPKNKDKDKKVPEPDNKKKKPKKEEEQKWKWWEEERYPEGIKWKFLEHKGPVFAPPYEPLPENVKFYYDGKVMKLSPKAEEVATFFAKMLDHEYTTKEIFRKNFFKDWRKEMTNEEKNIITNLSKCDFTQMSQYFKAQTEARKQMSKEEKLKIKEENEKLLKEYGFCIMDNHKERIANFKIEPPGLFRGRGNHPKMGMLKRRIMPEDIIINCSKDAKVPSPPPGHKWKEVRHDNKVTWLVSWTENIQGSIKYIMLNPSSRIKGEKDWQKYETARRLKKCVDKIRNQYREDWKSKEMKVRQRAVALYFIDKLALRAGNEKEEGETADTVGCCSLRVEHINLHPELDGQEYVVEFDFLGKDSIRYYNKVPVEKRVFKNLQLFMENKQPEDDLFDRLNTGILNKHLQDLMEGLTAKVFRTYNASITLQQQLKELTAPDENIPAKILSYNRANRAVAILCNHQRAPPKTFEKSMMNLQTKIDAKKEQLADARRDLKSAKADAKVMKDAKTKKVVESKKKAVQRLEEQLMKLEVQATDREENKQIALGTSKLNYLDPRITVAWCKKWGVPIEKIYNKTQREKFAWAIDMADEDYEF
Summary of the method: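 Supercoiled plasmid DNA (200 ng) was incubated 20 min at 37 °C with the minimum purified topoisomerase I needed for full relaxation, with or without drug at 1, 3.2, 10 or 100 µM. The reaction was stopped with SDS–proteinase K, and products were resolved by agarose gel electrophoresis.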

A549 [1] = assay: Cytotoxicity against human A549 cells after 72 hrs; format: functional, cell-based; details: A549, 72 h; summary of the method: as §1
[2] = Displacement of ethidium bromide from DNA
[3] = target: DNA topoisomerase 2-alpha (Homo sapiens, UniProt P11388); assay: Inhibition of topoisomerase 2 mediated DNA relaxation
DNA topoisomerase 2-alpha, sequence (P11388 whole entry): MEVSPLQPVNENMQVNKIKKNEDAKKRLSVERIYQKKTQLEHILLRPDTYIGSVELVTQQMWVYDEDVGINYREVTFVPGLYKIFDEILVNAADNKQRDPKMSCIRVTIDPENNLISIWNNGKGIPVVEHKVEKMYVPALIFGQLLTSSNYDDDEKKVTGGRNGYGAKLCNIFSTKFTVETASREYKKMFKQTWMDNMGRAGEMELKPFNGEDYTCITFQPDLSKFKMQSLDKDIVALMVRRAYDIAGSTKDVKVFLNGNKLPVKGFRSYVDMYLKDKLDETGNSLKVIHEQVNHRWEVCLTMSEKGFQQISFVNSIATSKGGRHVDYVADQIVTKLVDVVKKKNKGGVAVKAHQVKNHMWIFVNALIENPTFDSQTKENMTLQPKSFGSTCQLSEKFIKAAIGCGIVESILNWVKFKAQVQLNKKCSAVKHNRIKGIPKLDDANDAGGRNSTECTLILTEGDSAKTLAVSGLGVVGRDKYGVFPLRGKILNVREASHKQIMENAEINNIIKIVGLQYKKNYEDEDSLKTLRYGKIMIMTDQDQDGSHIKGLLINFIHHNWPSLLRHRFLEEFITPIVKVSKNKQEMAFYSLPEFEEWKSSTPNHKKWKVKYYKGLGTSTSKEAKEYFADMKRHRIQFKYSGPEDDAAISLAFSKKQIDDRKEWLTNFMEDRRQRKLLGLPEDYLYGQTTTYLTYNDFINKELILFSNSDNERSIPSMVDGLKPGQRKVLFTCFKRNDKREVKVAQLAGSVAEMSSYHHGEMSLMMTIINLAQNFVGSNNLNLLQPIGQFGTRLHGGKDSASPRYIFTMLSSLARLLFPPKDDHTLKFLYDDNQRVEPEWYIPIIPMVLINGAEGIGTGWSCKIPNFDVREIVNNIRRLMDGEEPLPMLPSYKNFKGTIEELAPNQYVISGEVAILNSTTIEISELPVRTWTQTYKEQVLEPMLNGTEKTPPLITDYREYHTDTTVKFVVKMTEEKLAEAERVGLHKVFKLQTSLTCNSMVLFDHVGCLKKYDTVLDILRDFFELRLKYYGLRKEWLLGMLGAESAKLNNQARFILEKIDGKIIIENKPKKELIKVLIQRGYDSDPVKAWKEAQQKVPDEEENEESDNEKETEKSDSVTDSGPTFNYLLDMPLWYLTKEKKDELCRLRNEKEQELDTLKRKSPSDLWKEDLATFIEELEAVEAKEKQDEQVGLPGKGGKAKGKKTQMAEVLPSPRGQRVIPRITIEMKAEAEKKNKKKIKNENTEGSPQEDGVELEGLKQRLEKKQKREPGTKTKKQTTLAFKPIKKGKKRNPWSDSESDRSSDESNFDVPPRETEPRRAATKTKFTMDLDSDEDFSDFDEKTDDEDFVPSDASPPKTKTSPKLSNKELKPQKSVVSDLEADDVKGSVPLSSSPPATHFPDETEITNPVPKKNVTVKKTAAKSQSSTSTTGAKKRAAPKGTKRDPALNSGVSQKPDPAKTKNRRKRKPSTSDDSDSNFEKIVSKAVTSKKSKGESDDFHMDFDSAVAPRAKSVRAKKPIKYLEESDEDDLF

Mus musculus = assay: Toxicity in P388 cells xenografted mouse at 10 to 20 mg/kg, ip for 4 days; format: organism-based; set-up: dose 10-20 mg/kg, route intraperitoneal; details: in vivo, 96 h
Summary of the method: (§2)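 Compounds were given ip at 10 or 20 mg/kg per injection, once daily for 4 days. Antitumor activity and toxicity were both recorded.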

LoVo = assay: Cytotoxicity against human LoVo cells after 72 hrs; format: functional, cell-based; summary of the method: as §1
[4] = Displacement of Hoechst 33258 from DNA
[5] = Cytotoxicity against human Namalwa cells after 72 hrs; format: functional, cell-based; details: NAMALVA; summary of the method: as §1
MCF7 = assay: Cytotoxicity against human MCF7 cells after 72 hrs; format: functional, cell-based; details: MCF7, 72 h; summary of the method: as §1
P388 [6] = assay: Antitumor activity in mouse P388 leukemia model at 20 mg/kg, ip for 4 days; format: functional, organism-based; set-up: dose 20 mg/kg; summary of the method: as §2
[7] = Inhibition of topoisomerase by kinetoplast DNA decatenation assay
P388 [8] = assay: Antitumor activity in mouse P388 cells xenografted mouse at 10 mg/kg, ip for 4 days; format: functional, organism-based; set-up: dose 10 mg/kg; summary of the method: as §2
SK-OV-3 = assay: Cytotoxicity against human SKOV3 cells after 72 hrs; format: functional, cell-based; details: SK-OV-3, 72 h; summary of the method: as §1
A549 [9] = assay: Cell cycle arrest in human A549 cells by accumulation at S phase after 48 hrs by flow cytometry; format: functional, cell-based
Summary of the method: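 A549 cells were seeded at 1.3 × 10^4 cells/cm², then drug-treated. They were stained with propidium iodide and read by flow cytometry on the […] channel. G1, S and G2/M fractions were obtained by deconvolution.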

[10] = Cytotoxicity against human HL60/MX2 cells; format: functional, cell-based
CEM/C2 = assay: Cytotoxicity against human topoisomerase 1 mutant CEM/C2 cells; format: functional, cell-based; summary of the method: as §1
CCRF-CEM = assay: Cytotoxicity against human CEM cells; format: functional, cell-based; summary of the method: as §1
HL-60 = assay: Cytotoxicity against human HL60 cells; format: functional, cell-based
[11] = Inhibition of topoisomerase by kinetoplast DNA decatenation assay at 100 uM

## NCCc1c(C(c2[nH]c3cc(Br)ccc3c2CCNC(=O)C(F)(F)F)c2cn(S(=O)(=O)c3ccccc3)c3ccccc23)[nH]c2cc(Br)ccc12 (stereo not given)
BXPC-3
  IC50: 3.6 µM
V79
  Activity: Active
DNA topoisomerase 1
  IC50: 9 µM
A549 [1]
  IC50: 5 µM
[2]
  Activity: inactive
[3]
  IC50: 19 µM
Mus musculus
  Activity: Non-toxic
LoVo
  IC50: 4.5 µM
[4]
  Activity: inactive
[5]
  IC50: 3.5 µM
MCF7
  IC50: 4.9 µM
P388 [6]
  Activity: Non-toxic
[7]
  IC50: 20 µM
P388 [8]
  Activity: Non-toxic
SK-OV-3
  IC50: 6.5 µM
A549 [9]
  Activity: Dose-dependent effect

## NCCc1c(C(c2[nH]c3cc(Br)ccc3c2CCNC(=O)C(F)(F)F)c2c[nH]c3ccccc23)[nH]c2cc(Br)ccc12 (stereo not given)
BXPC-3
  IC50: 5.1 µM
V79
  Activity: Active
DNA topoisomerase 1
  IC50: 8 µM
A549 [1]
  IC50: 4.6 µM
[10]
  IC50: 10 µM
CEM/C2
  IC50: 5.6 µM
[2]
  Activity: inactive
[3]
  IC50: 13 µM
CCRF-CEM
  IC50: 5.5 µM
Mus musculus
  Activity: Non-toxic
LoVo
  IC50: 5 µM
[4]
  Activity: inactive
[5]
  IC50: 5.4 µM
MCF7
  IC50: 4.2 µM
P388 [6]
  Activity: Non-toxic
[7]
  IC50: 20 µM
P388 [8]
  Activity: Non-toxic
SK-OV-3
  IC50: 6.5 µM
A549 [9]
  Activity: Dose-dependent effect
HL-60
  IC50: 8.8 µM

## NCCc1c(C2(c3c[nH]c4ccccc34)NCCc3c2[nH]c2ccccc32)[nH]c2ccccc12 (stereo not given) [BENGACARBOLINE]
BXPC-3
  IC50: 10 µM
A549 [1]
  IC50: 7.1 µM
[3]
  IC50: > 100 µM
[11]
  Activity: inactive
LoVo
  IC50: 9.9 µM
[5]
  IC50: > 10 µM
MCF7
  IC50: 8.6 µM
SK-OV-3
  IC50: > 10 µM
A549 [9]
  Activity: Active

Reference: ChEMBL document CHEMBL1142316, “Synthesis and biological evaluation of bengacarboline derivatives” (Bioorg Med Chem Lett, 2008)
